Source: PubChem BioAssay (several laboratories)
Shown are actives, neighbours in structure and some others; about 2.6% of the full set was active somewhere.
NR2E3 ag-1: human photoreceptor-specific nuclear receptor agonism; Q9Y5X4; CHO-S Gal4-NCOR/VP16-NR2E3 two-hybrid, luciferase; inhibition of corepressor binding, % at 3.98 µM; 0.35% of 360,000 active; AID 602229;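 active = inhibition above the mean of all tested compounds plus 3 SD, cut at about 70% in these data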;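 note: 0% = DMSO with NR2E3 transfected cells and 100% = cells lacking NR2E3 construct; higher means lower luciferase signal from less NR2E3 corepressor binding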
PG9 binder: small molecules binding HIV-1 gp120 antibody PG9; TR-FRET gp120-PG9 antibody binding; inhibition, % at 6.7 µM; 0.43% of 360,000 active; AID 624416; in the data active = inhibition above about 8.5%
rCAG RNA binder: molecules binding r(CAG) RNA repeats; 1.3% of 370,000 active; inhibition, % at 3 µM; AID 651821; r(CAG) RNA repeat, TO-PRO-1 dye displacement fluorescence;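 active = inhibition above the plate cutoff, the mean of all test compounds on that plate plus 3 SD, cut at about 35% in these data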;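 note: 0% = DMSO alone and 100% = 100 µM mitoxantrone as full dye displacement; higher means more dye released from RNA so lower well fluorescence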
NR2E3 ag-2: activates human photoreceptor nuclear receptor NR2E3; Q9Y5X4; GST-NR2E3/biotin-RetCOR TR-FRET, 1536-well; inhibition of corepressor binding, % at 4.78 µM; 0.12% of 320,000 active; AID 2300;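 active = percent inhibition above the cutoff of mean plus 3 SD of all tested compounds, set per screening campaign, cut at about 20% in these data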;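 note: 0% = DMSO wells and 100% = biotin wells as full block of FRET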
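System: GST-tagged NR2E3 plus biotinylated RetCOR corepressor; Amount: 1.35 nM GST-tagged NR2E3 final; Dosing: single nominal compound dose of 4.8 µM; Schedule: 5 h incubation at 4 °C; Technique: TR-FRET with europium anti-GST and streptavidin-D2, 340 nm excitation; Controls: biotin wells as high control, 0.6% DMSO wells as low control.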
Rev-erbA mod: modulates human Rev-erb alpha binding to DNA; P20393; Rev-erbα–FITC-DNA binding, fluorescence polarization, 90 min; activity, % at 10 µM; 0.79% of 370,000 active; AID 1259318;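 active = activity above about 14%, limit read from the data; passing the limit was not always enough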;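 note: 0% = DMSO wells with 35 nM protein and 100% = DMSO wells with 750 nM protein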
Target sequence (P20393 whole entry, looked up): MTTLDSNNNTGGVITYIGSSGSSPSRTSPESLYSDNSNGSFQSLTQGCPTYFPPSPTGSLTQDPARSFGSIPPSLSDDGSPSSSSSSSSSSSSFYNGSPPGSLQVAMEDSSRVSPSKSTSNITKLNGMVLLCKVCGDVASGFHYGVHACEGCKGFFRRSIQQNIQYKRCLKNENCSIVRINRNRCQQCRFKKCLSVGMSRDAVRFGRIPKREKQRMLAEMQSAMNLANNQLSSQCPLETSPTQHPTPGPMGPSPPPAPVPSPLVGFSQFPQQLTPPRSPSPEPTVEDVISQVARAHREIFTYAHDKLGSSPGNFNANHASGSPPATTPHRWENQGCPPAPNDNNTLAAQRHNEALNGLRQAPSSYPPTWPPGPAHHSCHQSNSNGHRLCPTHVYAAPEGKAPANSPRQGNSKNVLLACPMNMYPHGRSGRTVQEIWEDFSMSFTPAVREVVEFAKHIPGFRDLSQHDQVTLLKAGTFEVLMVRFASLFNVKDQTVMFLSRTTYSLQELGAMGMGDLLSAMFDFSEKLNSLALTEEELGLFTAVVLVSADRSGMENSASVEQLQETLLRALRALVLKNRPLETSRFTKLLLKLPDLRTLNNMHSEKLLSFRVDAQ
NR1D1 mod conf: confirmation of modulators of human Rev-erb alpha DNA binding; shares compounds with Rev-erbA mod; Rev-erb alpha FITC-DNA binding, fluorescence polarization, 90 min; activation, % at 25 µM; 61% of 3,000 active; AID 1259319;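 active = activation at or above a set limit, or at least 3 SD above the negative control mean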;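 note: 0% = 35 nM protein with DMSO and 100% = 750 nM protein high control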
RORg counter: counter-screen for Rev-erb alpha modulators: RORgamma DNA binding; shares compounds with Rev-erbA mod; purified RORgamma protein-FITC-DNA binding, fluorescence polarization; IC50, µM; 8% of 910 active;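 active = Compounds whose fitted half-maximal concentration for disrupting protein-DNA binding is below 10 micromolar; the record names Rev-erb in its text, so the target is in doubt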
* hit, by the source's call; i = inactive; · = no result given.

SMILES	NR2E3 ag-1	PG9 binder	rCAG RNA binder	NR2E3 ag-2	Rev-erbA mod	NR1D1 mod conf	others
COc1ccc2c(Cl)c(-c3nnc(SCC(=O)c4ccccc4)n3C)sc2c1	2	1	3	-4	95*	117*	RORg counter=i
O=C(Cn1c(=O)c(=O)n(Cc2ccccc2)c2ccc(Cl)cc21)Nc1ccc(F)cc1F	1	-2	-1	1	29*	12
Cn1c(NC2=NC3(CCCC3)C3=C(CCCC3=O)N2)nc2ccccc21	·	·	·	·	-9	·
CN1CCN(C(=O)C[C@H]2CC[C@H]3[C@@H](COC[C@@H](O)CN3Cc3cccc(F)c3)O2)CC1	·	-2	-2	·	-4	·
O=C(NCC1CCCO1)c1nn2c(C(F)(F)F)cc(-c3cc(Br)cs3)nc2c1Br (stereo not given)	-22	0	2	0	23*	-4
Cc1nc(C)c(-c2ccc(SCC(=O)Nc3cccc(Cl)c3)nn2)s1	-38	-14	4	-13	24*	10
COC(=O)/C=c1/sc2nc3ccccc3n2c1=O	4	2	5	2	3	·
COc1cccc(-c2noc(-c3cccnc3)n2)c1	-108	-3	-4	-2	1	·
COc1cccc(C(=O)Nc2nnc(S(=O)(=O)N3CCCC3)s2)c1	7	1	24	-1	-7	·
Cc1cc(NC(=O)CSc2nc3ccccc3cc2C#N)no1	-52	-10	2	3	27*	18*
CC(=O)NC(=S)Nc1ccc2oc(-c3cc(F)c(F)cc3Cl)nc2c1	-10	0	7	3	50*	32*	RORg counter=i
CCc1cc2ccc(C)cc2nc1SCC(=O)Nc1cc(C)on1	-14	5	-3	-6	17*	9
O=C(c1cc(-c2ccc(F)cc2)nc2ccccc12)N1CCC1	0	-1	2	·	5	·
CCOC(=O)c1sc(NC(=O)c2ccc(S(=O)(=O)N3CCCCCC3)cc2)nc1-c1ccccc1	-4	-2	1	0	29*	5
O=C(NCCN1CCOCC1)c1cccc(S(=O)(=O)Nc2ccc(Br)cc2)c1	-15	0	8	2	1	·
COc1ccc(C2CC(c3ccccc3)=NN2c2ccc(N)cc2)cc1 (stereo not given)	-92	0	13	-1	-3	·
CCC(=O)N1CCC1(C)C(=O)Nc1cnc2ccccc2c1 (stereo not given)	5	0	2	·	17*	-2
CCOC(=O)N1CCC(NC(=O)c2cc(C)c3c(C)nn(-c4ccccc4)c3n2)CC1	-8	-1	-1	-1	19*	-13
COc1cccc(N/N=C/c2cccc(Br)c2O)c1	-30	-2	6	-5	4	·
CN1C(=O)c2cc(NC(=O)c3cccc(F)c3)ccc2OC[C@@H]2O[C@H](CC(=O)NCc3ccccc3)CC[C@H]21	·	·	3	·	-1	·
C[C@@H]1CN([C@H](C)CO)C(=O)CCCn2cc(nn2)CO[C@H]1CN(C)C(=O)Nc1ccc(C(C)(C)C)cc1	-5	0	-2	·	-4	·
Cn1c(=O)c2cc(NC(=O)Nc3cccnc3)ccc2n1-c1ccc(C(C)(C)C)cc1	-22	1	6	·	-5	·
CC(=O)c1c(C)[nH]c(C(=O)Nc2cc(S(=O)(=O)N3CCCCC3)ccc2C)c1C	-20	-1	2	3	17*	9
CCOc1ncccc1C(=O)OCC(=O)N(CC(C)C)c1c(N)n(Cc2ccccc2)c(=O)[nH]c1=O	-8	2	-2	0	-4	·
COc1cccc(-c2nc(CS(=O)(=O)CC(=O)Nc3cccc(C)c3C)c(C)o2)c1	25	1	2	4	19*	9
SMILES	NR2E3 ag-1	PG9 binder	rCAG RNA binder	NR2E3 ag-2	Rev-erbA mod	NR1D1 mod conf	others
O=C(NCc1ccccn1)c1ccc(Cn2c(=S)[nH]c3ccc(Br)cc3c2=O)cc1	-6	-1	0	2	42*	35*	RORg counter=>40
CC(C)CCn1c(SCC(=O)NC2CC2)nc2cc(Cl)ccc2c1=O	28	0	2	0	20*	11
Cc1cc(=O)[nH]c(N/N=C/c2c(C)nn(-c3ccc(F)cc3)c2Cl)n1	-7	-2	-1	5	6	·
CCN(CC)S(=O)(=O)c1ccc(C(=O)Nc2cc(S(=O)(=O)N3CCOCC3)ccc2N2CCN(C)CC2)cc1	12	0	2	·	5	·
COc1cc(/C=C2/SC(=O)NC2=O)ccc1Oc1ccc([N+](=O)[O-])cc1[N+](=O)[O-]	4	1	22	-3	-9	·
CCCCCCCCN1C(=O)[C@@H](CC(=O)NCCCN2CCCC2=O)C[C@@]2(C(=O)OC)C1=C[C@H](C(C)C)O[C@@H]2C1CC1	·	·	1	·	-4	·
Cc1ccc(C(=O)CSc2cnc3ccccc3n2)cc1C	6	2	3	6	30*	14
O=C(NCc1ccccc1)C(c1cccc2ccccc12)n1c(=O)c(-c2ccccc2)nc2ccccc21 (stereo not given)	·	-1	7	·	24*	46*	RORg counter=i
C[C@]12CCC(=O)C=C1CCC1C2[C@@H](O)C[C@@]2(C)C1CC[C@]2(O)C(=O)CO (stereo not given in full)	·	·	·	·	-7	·
CCOC(=O)c1cc(-c2cc(OC)c(OC)c(OC)c2)nc2c1c(=O)[nH]c(=O)n2Cc1ccccc1	-8	0	1	1	23*	9
O=S(=O)(c1cccs1)N1CCN(CCOc2ccc(Cl)cc2)CC1	-3	-1	2	3	1	·
CN1C(=O)c2cc(NC(=O)c3ccccc3)ccc2OC[C@H]2O[C@@H](CC(=O)NCC3CC3)CC[C@@H]21	·	·	3	·	34*	22*
CN(C)c1ncnc2c1ncn2[C@H]1CN(Cc2cccs2)C[C@@H](CO)O1	-40	0	1	·	24*	-1
c1ccc(OC2CCN(c3ncnc4sccc34)CC2)cc1	·	·	·	·	2	·
Cc1cccc(C)c1NC(=O)COC(=O)c1cc(-c2cccnc2)nc2ccccc12	10	2	6	2	19*	21*
N#CCCN(Cc1cccnc1)CN1C(=O)c2ccccc2C1=O	19	0	24	·	1	·
O=C1CN(c2nc(-c3ccccc3)c3cc(Cl)ccc3n2)c2ccccc2N1	15	-2	2	-2	32*	-1
Clc1ccc(OCc2nn3c(-c4ccccc4)nnc3s2)c(Cl)c1	-37	1	5	1	26*	35*
COc1ccccc1C1CC(=O)NC(C)=C1C(=O)OC(C)C (stereo not given)	5	0	-4	-3	22*	2
N#Cc1c(NC(=S)NC(=O)c2ccccc2)sc2c1CCC2	-63	3	18	-1	0	·
COc1ccc(CCN2CC(C(=O)NCc3ccon3)CCC2=O)cc1 (stereo not given)	-41	-2	0	·	-6	·
O=C(COC(=O)c1cccc(F)c1)NC(=O)NC1CCCC1	-9	-1	0	1	-1	·
